From ChEMBL document CHEMBL1129987, “Structure-based design of nonpeptidic HIV protease inhibitors: the sulfonamide-substituted cyclooctylpyramones” (J Med Chem, 1997)

Assays:
[1] = Total plasma clearance value was obtained after intravenous administration of 5.1 mg/kg of drug in male Dawley rats; format: ADME, organism-based; parameters: dose 5.1 mg/kg, route intravenous; conditions: Sprague-Dawley, rat
[2] = Maximum concentration was measured after peroral administration of 5.0 mg/kg of drug in male Dawley rats; format: ADME, organism-based; parameters: dose 5 mg/kg, route oral; conditions: Sprague-Dawley, rat, in vivo, po
[3] = Maximum time taken by the drug to reach peak concentration after peroral administration of 5.0 mg/kg of drug in male Dawley rats; format: ADME, organism-based; parameters: dose 5 mg/kg, route oral; conditions: Sprague-Dawley, rat, in vivo, po
[4] = Oral bioavailability in rat (Sprague-Dawley) (male) (dose 5 mg/kg); format: ADME, organism-based; conditions: in vivo
[5] = Apparent volume of distribution was obtained after intravenous administration of 5.1 mg/kg of drug in male Dawley rats; format: ADME, organism-based; parameters: dose 5.1 mg/kg, route intravenous; conditions: Sprague-Dawley, rat, in vivo, read-out: Vss
[6] = Half-life was measured after intravenous administration of 5.1 mg/kg of drug in male Dawley rats; format: ADME, organism-based; parameters: dose 5.1 mg/kg, route intravenous; conditions: Sprague-Dawley, rat, in vivo
[7] = system: Human immunodeficiency virus 1; experiment: Antiviral activity in HIV-1 infected H9 cells; format: functional; conditions: Human immunodeficiency virus 1, H9; read-out: ED50 (the source's name)
Outline: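 H9 cells infected with HIV-1 IIIB at MOI about 0.005, spun down (200g, 10 min), resuspended at 8 × 10^5 cells/mL in RPMI Complete and mixed with compound; final DMSO 0.1%, triplicate per concentration. After 5 days at 37 °C in 5% CO2, supernatant p24 antigen was measured by ELISA. ED50 is the drug amount that reduces p24 by 50% versus DMSO drug-free controls.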

[8] = Median cell culture toxic dose was evaluated against H9 cell line; format: ADME, cell-based; conditions: human, H9 cells; read-out: CCTD50
[9] = Total plasma clearance value was obtained after intravenous administration of […] mg/kg of drug in male Dawley rats; format: ADME, organism-based; conditions: male, Sprague-Dawley, rat, plasma, 2.8 mg/kg
[10] = Maximum concentration was measured after peroral administration of 5.1 mg/kg of drug in male Dawley rats; format: ADME, organism-based; parameters: dose 5.1 mg/kg, route oral; conditions: Sprague-Dawley, rat, in vivo, po
[11] = Maximum time taken by the drug to reach peak concentration after peroral administration of 5.1 mg/kg of drug in male Dawley rats; format: ADME, organism-based; parameters: dose 5.1 mg/kg, route oral; conditions: Sprague-Dawley, rat, in vivo, po
[12] = Oral bioavailability in rat (Sprague-Dawley) (male) (dose 5.1 mg/kg p.o.); format: ADME, organism-based; conditions: in vivo
[13] = Apparent volume of distribution was obtained after intravenous administration of 2.8 mg/kg of drug in male Dawley rats; format: ADME, organism-based; parameters: dose 2.8 mg/kg, route intravenous; conditions: male, Sprague-Dawley, rat, in vivo, read-out: Vss
[14] = Half-life was measured after intravenous administration of […] mg/kg of drug in male Dawley rats; format: ADME, organism-based; conditions: male, Sprague-Dawley, rat, in vivo, 2.8 mg/kg
[15] = target: Human immunodeficiency virus type 1 protease (Human immunodeficiency virus 1, UniProt Q72874); experiment: Binding affinity against HIV-1 protease
[16] = target: Human immunodeficiency virus type 1 protease (Human immunodeficiency virus 1) (UniProt Q72874); experiment: Percentage inhibition against HIV-1 protease at 1.1 uM concentration of drug
[17] = target: Human immunodeficiency virus type 1 protease (Human immunodeficiency virus 1) (UniProt Q72874); experiment: Percentage inhibition against HIV-1 protease at 3 uM concentration of drug
[18] = target: Human immunodeficiency virus type 1 protease (Human immunodeficiency virus 1) (UniProt Q72874); experiment: Percentage inhibition against HIV-1 protease at 10 uM concentration of drug
[19] = Total plasma clearance value was obtained after intravenous administration of 2.5 mg/kg of drug in male Dawley rats; format: ADME, organism-based; parameters: dose 2.5 mg/kg, route intravenous; conditions: Sprague-Dawley, rat
[20] = Apparent volume of distribution was obtained after intravenous administration of 2.5 mg/kg of drug in male Dawley rats; format: ADME, organism-based; parameters: dose 2.5 mg/kg, route intravenous; conditions: Sprague-Dawley, rat, in vivo, read-out: Vss
[21] = Half-life was measured after intravenous administration of 2.5 mg/kg of drug in male Dawley rats; format: ADME, organism-based; parameters: dose 2.5 mg/kg, route intravenous; conditions: Sprague-Dawley, rat, in vivo
[22] = target: Human immunodeficiency virus type 1 protease (Human immunodeficiency virus 1) (UniProt Q72874); experiment: Percentage inhibition against HIV-1 protease at 1 uM concentration of drug

SMILES	EC50 [7] [nM]	CC50 [8] [nM]	Ki [15] [nM]	also measured
N#Cc1ccc(S(=O)(=O)Nc2cccc([C@@H](c3c(O)oc4c(c3=O)CCCCCC4)C3CC3)c2)cc1	1200	> 30000		clearance [1]: 0.817 mL/min/kg; Cmax [2]: 19 µM; Tmax [3]: 0.5 h; bioavailability [4]: 42%; Vd [5]: 0.12 L/kg; half-life [6]: 6.2 h
O=c1c2c(oc(O)c1[C@H](c1cccc(NS(=O)(=O)c3ccc(F)cc3)c1)C1CC1)CCCCCC2	800	> 30000	1.4	clearance [9]: 1.92 mL/min/kg; Cmax [10]: 10 µM; Tmax [11]: 0.25 h; bioavailability [12]: 58%; Vd [13]: 0.13 L/kg; half-life [14]: 2.2 h
O=c1c2c(oc(O)c1C(c1cccc(N(CCc3ccccc3)S(=O)(=O)c3ccccc3)c1)C1CC1)CCCCCC2 (stereo not given)				inhibition [16]: < 10%; inhibition [17]: < 10%
O=c1c2c(oc(O)c1C(c1cccc(N(CC3CC3)S(=O)(=O)c3ccccc3)c1)C1CC1)CCCCCC2 (stereo not given)				inhibition [16]: < 10%
CC(C)N(c1cccc(C(c2c(O)c3c(oc2=O)CCCCCC3)C2CC2)c1)S(=O)(=O)c1ccccc1 (stereo not given)				inhibition [16]: < 10%
N#Cc1cccc(S(=O)(=O)Nc2cccc(C(c3c(O)oc4c(c3=O)CCCCCC4)C3CC3)c2)c1 (stereo not given)	> 3000	> 30000	0.6	
O=c1c2c(oc(O)c1C(c1cccc(NS(=O)(=O)c3ccc4ccccc4n3)c1)C1CC1)CCCCCC2 (stereo not given)	5400	> 30000	0.4	
O=c1c2c(oc(O)c1C(c1cccc(NS(=O)(=O)c3cccc(Br)c3)c1)C1CC1)CCCCCC2 (stereo not given)	3000	> 30000	2.6	
CC(C)C(c1cccc(NS(=O)(=O)c2ccc(C#N)cc2)c1)c1c(O)c2c(oc1=O)CCCCCC2 (stereo not given)	> 10000	> 30000	5.9	
CC(C)CC(c1cccc(NS(=O)(=O)c2cn(C)cn2)c1)c1c(O)c2c(oc1=O)CCCCCC2 (stereo not given)	1300	> 30000	0.086	
O=c1c2c(oc(O)c1C(c1cccc(NS(=O)(=O)c3ccc(Cl)cc3)c1)C1CC1)CCCCCC2 (stereo not given)	2000	> 30000	2.5	
CCCC(c1cccc(NS(=O)(=O)c2cccnc2)c1)c1c(O)c2c(oc1=O)CCCCCC2 (stereo not given)	> 10000	> 30000	2.2	
CCCC(c1cccc(NS(=O)(=O)c2ccc(C#N)cc2)c1)c1c(O)c2c(oc1=O)CCCCCC2 (stereo not given)	3900	> 30000	1.4	
CCCCC(c1cccc(NS(=O)(=O)c2ccc(F)cc2)c1)c1c(O)c2c(oc1=O)CCCCCC2 (stereo not given)	> 10000	> 30000	6.1	
O=c1c2c(oc(O)c1C(c1cccc(NS(=O)(=O)c3cccc([N+](=O)[O-])c3)c1)C1CC1)CCCCCC2 (stereo not given)	4200	> 30000	4.7	
CC(C)CC(c1cccc(NS(=O)(=O)c2ccc(C#N)cc2)c1)c1c(O)c2c(oc1=O)CCCCCC2 (stereo not given)	6100	> 30000	1.5	
CC(C)(C)c1ccc(S(=O)(=O)Nc2cccc(C(c3c(O)c4c(oc3=O)CCCCCC4)C3CC3)c2)cc1 (stereo not given)	> 10000	> 30000	32	
CC(C)C(c1cccc(NS(=O)(=O)c2ccc(F)cc2)c1)c1c(O)c2c(oc1=O)CCCCCC2 (stereo not given)	> 10000	> 30000	11	
O=c1c2c(oc(O)c1C(c1cccc(NS(=O)(=O)c3ccccc3F)c1)C1CC1)CCCCCC2 (stereo not given)	5900	> 30000	11	
O=c1c2c(oc(O)c1C(c1cccc(NS(=O)(=O)c3ccccn3)c1)C1CC1)CCCCCC2 (stereo not given)	4600	> 30000	2.2	
O=c1c2c(oc(O)c1C(c1cccc(N(Cc3ccccc3)S(=O)(=O)c3ccccc3)c1)C1CC1)CCCCCC2 (stereo not given)				inhibition [16]: < 10%; inhibition [18]: < 10%
O=c1c2c(oc(O)c1C(c1cccc(NS(=O)(=O)c3ccc(F)cc3F)c1)C1CC1)CCCCCC2 (stereo not given)	4200	> 30000	4.1	
O=c1c2c(oc(O)c1C(c1cccc(NS(=O)(=O)c3cc(Cl)cc(Cl)c3)c1)C1CC1)CCCCCC2 (stereo not given)	> 10000	> 30000	6.9	
O=c1c2c(oc(O)c1C(c1cccc(NS(=O)(=O)c3ncccn3)c1)C1CC1)CCCCCC2 (stereo not given)	1700	> 30000	0.8	
CCCC(c1cccc(NS(=O)(=O)c2cccc3cccnc23)c1)c1c(O)c2c(oc1=O)CCCCCC2 (stereo not given)	> 3000	> 30000	2.1	
O=c1c2c(oc(O)c1C(c1cccc(NS(=O)(=O)c3ccc(C(F)(F)F)cc3)c1)C1CC1)CCCCCC2 (stereo not given)	6400	> 30000	6.2	
Cn1cnc(S(=O)(=O)Nc2cccc([C@@H](c3c(O)c4c(oc3=O)CCCCCC4)C3CC3)c2)c1	2100	> 30000	0.045	clearance [19]: 4.67 mL/min/kg; Cmax [2]: 0.64 µM; Tmax [3]: 0.25 h; bioavailability [4]: 15%; Vd [20]: 0.2 L/kg; half-life [21]: 2.4 h
O=c1c2c(oc(O)c1C(c1cccc(N(S(=O)(=O)c3ccccc3)S(=O)(=O)c3ccccc3)c1)C1CC1)CCCCCC2 (stereo not given)				inhibition [22]: 10%
O=c1c2c(oc(O)c1[C@H](c1cccc(NS(=O)(=O)c3cccc4cccnc34)c1)C1CC1)CCCCCC2	1300	> 30000	0.4	clearance [19]: 2.83 mL/min/kg; Cmax [2]: 6.2 µM; Tmax [3]: 0.25 h; bioavailability [4]: 34%; Vd [20]: 0.15 L/kg; half-life [21]: 1.8 h
O=C(O)c1ccc(S(=O)(=O)Nc2cccc(C(c3c(O)c4c(oc3=O)CCCCCC4)C3CC3)c2)cc1 (stereo not given)	> 10000	> 30000	11	
